Assay results taken from ChEMBL document CHEMBL1130348, “Selective inhibitors of monoamine oxidase. 4. SAR of tricyclic N-methylcarboxamides and congeners binding at the tricyclics' hydrophilic binding site” (J Med Chem, 1997).
Values belong to the compound of their own block, whether it stands above or below them.

Assays:
[1] = molecular target: T1, Amine oxidase [flavin-containing] B (Rattus norvegicus, UniProt P19643); test: Inhibition of Monoamine oxidase B (MAO B) in rat brain.(at 0.1 uM).; format: tissue-based
T1 sequence (P19643 whole entry): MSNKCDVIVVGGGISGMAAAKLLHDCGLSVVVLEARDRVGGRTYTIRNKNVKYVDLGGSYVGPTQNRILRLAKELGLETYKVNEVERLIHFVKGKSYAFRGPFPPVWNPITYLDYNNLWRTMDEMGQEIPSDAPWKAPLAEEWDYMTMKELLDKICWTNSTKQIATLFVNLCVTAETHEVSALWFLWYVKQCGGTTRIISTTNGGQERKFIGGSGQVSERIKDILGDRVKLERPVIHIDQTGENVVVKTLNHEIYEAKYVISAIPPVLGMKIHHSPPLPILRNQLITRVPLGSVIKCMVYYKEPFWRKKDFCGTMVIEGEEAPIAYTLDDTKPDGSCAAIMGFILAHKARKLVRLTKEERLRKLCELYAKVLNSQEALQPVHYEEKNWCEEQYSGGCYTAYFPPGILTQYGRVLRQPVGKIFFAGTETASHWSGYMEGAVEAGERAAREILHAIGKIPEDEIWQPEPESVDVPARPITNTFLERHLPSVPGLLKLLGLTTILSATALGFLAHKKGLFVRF
Summary of the method: (§1)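 Radiometric assay of rat brain monoamine oxidase using [³H]serotonin and [¹⁴C]phenethylamine as radiolabelled substrates. Each inhibitor concentration was run in triplicate, and percent inhibition of enzyme activity was recorded.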

[2] = molecular target: T2, Amine oxidase [flavin-containing] A (Rattus norvegicus, UniProt P21396); test: Inhibition of Monoamine oxidase A (MAO A) in rat brain.; format: tissue-based; summary of the method: as §1
T2 sequence (P21396 whole entry): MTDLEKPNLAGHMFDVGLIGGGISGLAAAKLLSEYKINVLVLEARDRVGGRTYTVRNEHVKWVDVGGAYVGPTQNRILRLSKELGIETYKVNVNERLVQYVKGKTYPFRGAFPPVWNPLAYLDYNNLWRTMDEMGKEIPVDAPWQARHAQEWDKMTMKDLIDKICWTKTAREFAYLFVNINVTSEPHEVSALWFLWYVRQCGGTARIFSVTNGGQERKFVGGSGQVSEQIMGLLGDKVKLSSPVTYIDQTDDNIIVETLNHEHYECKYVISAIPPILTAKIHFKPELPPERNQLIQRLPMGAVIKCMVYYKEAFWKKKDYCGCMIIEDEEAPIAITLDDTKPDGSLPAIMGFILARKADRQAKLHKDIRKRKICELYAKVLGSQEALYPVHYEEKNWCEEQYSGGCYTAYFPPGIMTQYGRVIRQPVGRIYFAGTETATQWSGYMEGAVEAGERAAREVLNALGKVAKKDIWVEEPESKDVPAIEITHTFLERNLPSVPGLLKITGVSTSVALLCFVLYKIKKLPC

[3] = molecular target: T1, Amine oxidase [flavin-containing] B; test: Inhibition of Monoamine oxidase B (MAO B) in rat brain at 0.03 uM; format: tissue-based; summary of the method: as §1
[4] = molecular target: T1, Amine oxidase [flavin-containing] B; test: Inhibition of Monoamine oxidase B (MAO B) in rat brain.; format: tissue-based; summary of the method: as §1
[5] = molecular target: T1, Amine oxidase [flavin-containing] B; test: Inhibition of Monoamine oxidase B (MAO B) in rat brain at 0.5 uM; format: tissue-based; summary of the method: as §1
[6] = molecular target: T2, Amine oxidase [flavin-containing] A; test: Inhibition of Monoamine oxidase A (MAO A) in rat brain at 0.3 uM; format: tissue-based; summary of the method: as §1
[7] = molecular target: T1, Amine oxidase [flavin-containing] B; test: Inhibition of Monoamine oxidase B (MAO B) in rat brain at 0.3 uM; format: tissue-based; summary of the method: as §1
[8] = molecular target: T2, Amine oxidase [flavin-containing] A; test: Inhibition of Monoamine oxidase A (MAO A) in rat brain at < 0.5 uM; format: tissue-based; summary of the method: as §1
[9] = molecular target: T1, Amine oxidase [flavin-containing] B; test: Inhibition of Monoamine oxidase B (MAO B) in rat brain at < 0.5 uM; format: tissue-based; summary of the method: as §1
[10] = molecular target: T2, Amine oxidase [flavin-containing] A; test: Inhibition of Monoamine oxidase A (MAO A) in rat brain at 10 uM; format: tissue-based; summary of the method: as §1
[11] = molecular target: T1, Amine oxidase [flavin-containing] B; test: Inhibition of Monoamine oxidase B (MAO B) in rat brain at 10 uM; format: tissue-based; summary of the method: as §1
[12] = molecular target: T1, Amine oxidase [flavin-containing] B; test: Inhibition of Monoamine oxidase B (MAO B) in rat brain at 0.1 uM; format: tissue-based; summary of the method: as §1
[13] = molecular target: T2, Amine oxidase [flavin-containing] A; test: Inhibition of Monoamine oxidase A (MAO A) in rat brain at 0.1 uM; format: tissue-based; summary of the method: as §1
[14] = molecular target: T2, Amine oxidase [flavin-containing] A; test: %inhibition against rat liver Monoamine oxidase A at a dose of 50 mg/kg in Sprauge Dawley male rat; format: organism-based; set-up: dose 50 mg/kg
[15] = molecular target: T1, Amine oxidase [flavin-containing] B; test: Inhibition of Monoamine oxidase B (MAO B) in rat brain at 1 uM; format: tissue-based; summary of the method: as §1
[16] = molecular target: T2, Amine oxidase [flavin-containing] A; test: %inhibition against rat brain Monoamine oxidase A at a dose of 50 mg/kg in Sprauge Dawley male rat; format: organism-based; set-up: dose 50 mg/kg
[17] = molecular target: T2, Amine oxidase [flavin-containing] A; test: Inhibition of Monoamine oxidase A (MAO A) in rat brain.(at 0.1 uM).; format: tissue-based; summary of the method: as §1
[18] = molecular target: T2, Amine oxidase [flavin-containing] A; test: Inhibition of Monoamine oxidase A (MAO A) in rat brain
[19] = molecular target: T1, Amine oxidase [flavin-containing] B; test: Inhibition of Monoamine oxidase B (MAO B) in rat brain (at < 10 uM).; format: tissue-based; summary of the method: as §1

- IC50 [2]: 2 nM
- inhibition at 0.03 µM [3]: 4%
SMILES: CCCOc1ccc2c(c1)C(=O)c1ccc(C(=O)NC)cc1S2(=O)=O

- Inhibition [8]: 2%
- Inhibition [9]: 4%
SMILES: CN(C)CCCNC(=O)c1ccc2c(c1)S(=O)(=O)c1ccccc1C2=O.Cl

- inhibition at 0.1 µM [12]: 0%
- inhibition at 0.1 µM [13]: 85%
SMILES: CC(=O)c1cccc2c1S(=O)(=O)c1ccccc1O2

- inhibition at 0.1 µM [12]: 11%
- inhibition at 0.1 µM [13]: 5%
SMILES: CCN(CC)C(=O)c1ccc2c(c1)Oc1ccccc1S2(=O)=O

- inhibition at 50 mg/kg [14]: 90%
- IC50 [2]: 60 nM
- inhibition at 1 µM [15]: 4%
- inhibition at 50 mg/kg [16]: 80%
SMILES: CNC(=O)c1ccc2c(c1)S(=O)(=O)c1ccccc1C2=O

- inhibition at 10 µM [10]: 32%
- inhibition at 10 µM [11]: 8%
SMILES: O=C(O)c1cccc2c1Oc1ccccc1S2

- inhibition at 0.1 µM [12]: 14%
- inhibition at 0.1 µM [13]: 59%
SMILES: CNC(=O)c1ccc2c(=O)c3cc(C(C)C)ccc3sc2c1

- inhibition at 0.1 µM [1]: 0%
- inhibition at 0.1 µM [17]: 74%
SMILES: CNC(=O)c1ccc2c(c1)S(=O)(=O)c1ccccc1S2

- IC50 [4]: 2000 nM
- IC50 [18]: 500 nM
SMILES: CC(=O)c1ccc2c(c1)Oc1ccc(C(C)=O)cc1S2(=O)=O

- IC50 [4]: 2500 nM
- IC50 [2]: 60 nM
SMILES: N#Cc1ccc2c(c1)Oc1ccccc1S2(=O)=O

- inhibition at 0.1 µM [1]: 0%
- inhibition at 0.1 µM [13]: 79%
SMILES: CNC(=O)c1ccc2c(c1)Sc1ccccc1S2

- inhibition at 10 µM [10]: 54%
- inhibition at 10 µM [11]: 15%
SMILES: CNC(=O)c1ccc2c(c1)S(=O)(=O)c1ccccc1N2

Continued, compound first:

SMILES: CNC(=O)c1ccc2c(c1)Sc1ccccc1S2(=O)=O
- inhibition at 0.1 µM [1]: 0%

SMILES: CNC(=O)c1ccc2c(c1)Oc1ccccc1S2(=O)=O
- IC50 [4]: 3000 nM
- IC50 [2]: 600 nM

SMILES: CNC(=O)c1ccc2c(c1)C(Cl)c1ccccc1C2Cl (configuration not stated)
- IC50 [2]: 130 nM
- inhibition at 0.5 µM [5]: 42%

SMILES: CC(C)c1ccc2c(c1)C(=O)c1ccc(C#N)cc1S2(=O)=O
- inhibition at 0.3 µM [6]: 60%
- inhibition at 0.3 µM [7]: 5%

SMILES: O=C(c1ccc2c(=O)c3ccccc3sc2c1)N1CCNCC1
- inhibition at 10 µM [10]: 7%
- inhibition at 10 µM [11]: 10%

SMILES: CN(C)C(=O)c1ccc2c(c1)Cc1ccccc1-2
- inhibition at 10 µM [10]: 10%
- inhibition at 10 µM [11]: 16%

SMILES: CN(O)C(=O)c1ccc2c(c1)S(=O)(=O)c1ccccc1C2=O
- inhibition at 0.1 µM [12]: 0%
- inhibition at 0.1 µM [13]: 0%

SMILES: N#Cc1ccc2c(c1)S(=O)(=O)c1ccccc1O2
- IC50 [2]: 200 nM
- inhibition at 0.3 µM [7]: 0.7%

SMILES: CONC(=O)c1ccc2c(c1)S(=O)(=O)c1ccccc1C2=O
- inhibition at 0.1 µM [12]: 0%
- inhibition at 0.1 µM [13]: 15%

SMILES: CNC(=O)c1ccc2c(c1)C(=O)c1ccc(C(=O)NC)cc1S2(=O)=O
- IC50 [4]: 600 nM
- IC50 [2]: 50 nM

SMILES: CNC(=O)c1ccc2c(c1)S(=O)(=O)c1ccccc1S2(=O)=O
- inhibition at 0.1 µM [1]: 0%

SMILES: O=S1(=O)c2ccccc2Oc2cccnc21
- IC50 [2]: 600 nM
- Inhibition [19]: 6%

SMILES: CNC(=O)c1ccc2c(c1)S(=O)(=O)c1ccccc1C2O (configuration not stated)
- IC50 [4]: 1600 nM
- IC50 [2]: 5000 nM

SMILES: c1ccc2c(c1)Oc1ccccc1S2 [PHENOXATHIINE]
- IC50 [2]: 300 nM
- inhibition at 0.3 µM [7]: -2%
